Measured values reported in ChEMBL document CHEMBL3124900, “Discovery and early clinical evaluation of BMS-605339, a potent and orally efficacious tripeptidic acylsulfonamide NS3 protease inhibitor for the treatment of hepatitis C virus infection” (J Med Chem, 2014).
Calls of active or inactive are those of the source. No cut-off for these calls is given here.

What was measured:
Hepatitis C virus [1] = test: Antiviral activity against Hepatitis C virus genotype 1b Con1 after 4 days by cell-based replicon assay; format: functional, organism-based, Hepacivirus hominis; details: isolate Con1, 96 h
Homo sapiens [2] = test: Cardiovascular toxicity in Hepatitis C virus genotype 1 infected human assessed as PR-interval prolongation at 120 mg, po by electrocardiography; format: organism-based; details: in vivo
Hepatitis C virus [3] = test: Antiviral activity against Hepatitis C virus genotype 1a H77 assessed as inhibition of HCV replicon-encoded Renilla luciferase reporter activity after 4 days by cell-based HCV replicon assay; format: functional, organism-based, Hepacivirus hominis; details: genotype 1a H77, 96 h
Homo sapiens [4] = test: Cardiovascular toxicity in healthy human assessed as mild bradycardia at 120 mg, po by electrocardiography; format: organism-based; details: in vivo
[5] = Terminal half life in po dosed human; format: ADME, organism-based; details: in vivo, read-out: beta t1/2 (converted)
[6] = Oral bioavailability in Beagle dog by LC/MS/MS analysis; format: ADME, organism-based, Canis lupus familiaris; details: in vivo
Cytochrome P450 3A4 = Cytochrome P450 3A4 (Homo sapiens, UniProt P08684); test: Inhibition of CYP3A4 (unknown origin); format: ADME
Liver = test: Drug uptake in intraduodenally dosed Sprague-Dawley rat liver measured per gm of tissue over 4 hrs by LC/MS/MS analysis; format: ADME, organism-based; details: in vivo, other
Outline: (§1)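 Abbreviated rat screen: surgically prepared rats were dosed intraduodenally. Plasma was sampled over 4 h, and liver was collected at the 4 h end point. Plasma was precipitated with two volumes of ACN plus internal standard. Liver was weighed and homogenized in 2 volumes of 20% Hanks buffered salt solution/80% ACN. Both were quantified by LC/MS/MS.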

[7] = Ratio of drug level in liver to plasma in Beagle dog at 14 mg/kg, po measured after 24 hrs by LC/MS/MS analysis; format: ADME, organism-based, Canis lupus familiaris; set-up: dose 14 mg/kg, route oral
Outline: (§2)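 Single oral dose (dog 14 mg/kg, rat 15 mg/kg), with liver and plasma sampled 24 h post-dose. Plasma was precipitated with two volumes of ACN containing internal standard and centrifuged. Tissue was weighed and homogenized in 2 volumes of 20% Hanks buffer/80% ACN. LC/MS/MS used a C18 column at 60 °C, ammonium formate/formic acid water–methanol gradient, and SRM detection. LLQ was 5 nM. Ratio is liver over plasma level.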

Homo sapiens [8] = test: Cardiovascular toxicity in healthy human assessed as PR-interval prolongation at 120 mg, po by electrocardiography; format: organism-based; details: in vivo
[9] = Half life in rat liver microsomes at 3 uM by LC/MS/MS analysis; format: ADME
Outline: (§3)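 Pooled liver microsomes were run in triplicate per species. Each incubation held 3 μM test compound in 0.1 M potassium phosphate pH 7.4 at 37 °C, with 0.9 mg/mL microsomal protein, 0.033 mM MgCl2 and an NADPH-regenerating system. Proteins were precipitated with two volumes of ACN containing internal standard, and supernatants were analysed by LC/MS/MS.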

[10] = Drug uptake into dog hepatocytes by silicone oil layer method; format: ADME, cell-based, Canis lupus familiaris, Hepatocyte
[11] = Drug uptake into Sprague-Dawley rat hepatocytes by silicone oil layer method; format: ADME, cell-based, Hepatocyte
[12] = test system: Canine parainfluenza virus; test: Antiviral activity against Canine parainfluenza virus; format: functional
[13] = test system: Human immunodeficiency virus; test: Antiviral activity against Human immunodeficiency virus; format: functional, organism-based
[14] = AUC in Sprague-Dawley rat at 15 mg/kg, po administered via gavage by LC/MS/MS analysis; format: ADME, organism-based; set-up: dose 15 mg/kg, route oral; details: plasma
Hepatitis C virus [15] = test: Antiviral activity against Hepatitis C virus genotype 1 infected in human assessed as reduction in plasma viral load administered orally measured after 12 hrs; format: functional, organism-based; details: Hepacivirus hominis
Outline: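 HCV genotype 1-infected subjects received single oral doses of 10, 60 or 120 mg. Plasma HCV RNA was followed, and mean log10 reduction in viral load was read 12 h after dosing.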

Homo sapiens [16] = test: Cardiovascular toxicity in Hepatitis C virus genotype 1 infected human assessed as mild bradycardia at 120 mg, po by electrocardiography; format: organism-based; details: in vivo
Salmonella typhimurium = test: Mutagenicity in Salmonella typhimurium by Ames test; format: toxicity, organism-based; details: salmonella enterica subsp. enterica serovar typhimurium
Homo sapiens [17] = test: Cardiovascular toxicity in healthy human assessed as junctional rhythm disturbances at 120 mg, po by electrocardiography; format: organism-based; details: in vivo
[18] = Oral bioavailability in cynomolgus monkey at 3 mg/kg administered via gavage by LC/MS/MS analysis; format: ADME, organism-based, Macaca fascicularis; details: in vivo
Homo sapiens [19] = test: Cardiovascular toxicity in Hepatitis C virus genotype 1 infected human assessed as junctional rhythm disturbances at 120 mg, po by electrocardiography; format: organism-based; details: in vivo
[20] = test system: Bovine viral diarrhea virus 1; test: Antiviral activity against Bovine viral diarrhea virus; format: functional, organism-based
[21] = Oral bioavailability in Sprague-Dawley rat at 15 mg/kg administered via gavage by LC/MS/MS analysis; format: ADME, organism-based; details: in vivo
[22] = Ratio of drug level in liver to plasma in Sprague-Dawley rat at 15 mg/kg, po administered via gavage measured after 24 hrs by LC/MS/MS analysis; format: ADME, organism-based; set-up: dose 15 mg/kg, route oral; outline: as §2
[23] = Drug uptake into human hepatocytes by silicone oil layer method; format: ADME, cell-based, Hepatocyte
[24] = Cytotoxicity against human HuH7 cells; format: cell-based; details: Huh-7 cells
[25] = (§4) AUC in intraduodenally dosed Sprague-Dawley rat plasma measured over 4 hrs by LC/MS/MS analysis; format: ADME, organism-based; set-up: time < 4 hr, route intraduodenal; details: Sprague-Dawley, plasma; outline: as §1
[26] = Binding affinity to P-glycoprotein (unknown origin); format: ADME; details: human
[27] = Tmax in po dosed human; format: ADME, organism-based; details: in vivo
[28] = Genotoxicity in micronucleus (unknown origin)
[29] = Apparent terminal half life in Sprague-Dawley rat at 5 mg/kg, iv by LC/MS/MS analysis; format: ADME, organism-based; set-up: dose 5 mg/kg, route intravenous; details: in vivo, read-out: betat1/2(app) (converted)
[30] = Inhibition of Hepatitis C virus genotype 1a H77 recombinant NS3/4A protease expressed in Escherichia coli BL21 (DE3) cell using Ac-Asp-Glu-Asp(EDANS)-Glu-Glu-Abu[C(O)-O]-Ala-Ser-Lys(DABCYL)-NH2 as substrate by FRET assay; set-up: species or system Hepatitis C virus (isolate H77)
Plasma = test: as §4; format: ADME, organism-based; set-up: time < 4 hr, route intraduodenal; details: in vivo, other, 4 h, BLD = below limit of detection; outline: as §1
[31] = Whole body plasma clearance in Sprague-Dawley rat at 5 mg/kg, iv by LC/MS/MS analysis; format: ADME, organism-based; set-up: dose 5 mg/kg, route intravenous
[32] = AUC in Sprague-Dawley rat at 20 mg/kg, po administered via gavage by LC/MS/MS analysis; format: ADME, organism-based; set-up: dose 20 mg/kg, route oral; details: plasma
[33] = Plasma concentration in Sprague-Dawley rat at 20 mg/kg, po administered via gavage measured after 4 hrs by LC/MS/MS analysis; format: ADME, organism-based; set-up: dose 20 mg/kg, route oral
[34] = Half life in dog liver microsomes at 3 uM by LC/MS/MS analysis; format: ADME, Canis lupus familiaris; outline: as §3
[35] = Whole body plasma clearance in Beagle dog at 3 mg/kg, iv by LC/MS/MS analysis; format: ADME, organism-based, Canis lupus familiaris; set-up: dose 3 mg/kg, route intravenous
[36] = Apparent terminal half life in Beagle dog at 3 mg/kg, iv by LC/MS/MS analysis; format: ADME, organism-based, Canis lupus familiaris; set-up: dose 3 mg/kg, route intravenous; details: in vivo, read-out: betat1/2(app) (converted)
[37] = Drug uptake in Sprague-Dawley rat liver at 20 mg/kg, po administered via gavage measured after 8 hrs by LC/MS/MS analysis; format: ADME, organism-based; set-up: dose 20 mg/kg, route oral; details: read-out: Drug uptake
[38] = Drug uptake in Sprague-Dawley rat liver at 20 mg/kg, po administered via gavage measured after 4 hrs by LC/MS/MS analysis; format: ADME, organism-based; set-up: dose 20 mg/kg, route oral; details: read-out: Drug uptake
[39] = Plasma concentration in Sprague-Dawley rat at 20 mg/kg, po administered via gavage measured after 8 hrs by LC/MS/MS analysis; format: ADME, organism-based; set-up: dose 20 mg/kg, route oral
[40] = AUC in Beagle dog at 3 mg/kg by LC/MS/MS analysis; format: ADME, organism-based, Canis lupus familiaris; set-up: dose 3 mg/kg; details: plasma

Cytochrome P450 3A4, sequence (P08684 whole entry): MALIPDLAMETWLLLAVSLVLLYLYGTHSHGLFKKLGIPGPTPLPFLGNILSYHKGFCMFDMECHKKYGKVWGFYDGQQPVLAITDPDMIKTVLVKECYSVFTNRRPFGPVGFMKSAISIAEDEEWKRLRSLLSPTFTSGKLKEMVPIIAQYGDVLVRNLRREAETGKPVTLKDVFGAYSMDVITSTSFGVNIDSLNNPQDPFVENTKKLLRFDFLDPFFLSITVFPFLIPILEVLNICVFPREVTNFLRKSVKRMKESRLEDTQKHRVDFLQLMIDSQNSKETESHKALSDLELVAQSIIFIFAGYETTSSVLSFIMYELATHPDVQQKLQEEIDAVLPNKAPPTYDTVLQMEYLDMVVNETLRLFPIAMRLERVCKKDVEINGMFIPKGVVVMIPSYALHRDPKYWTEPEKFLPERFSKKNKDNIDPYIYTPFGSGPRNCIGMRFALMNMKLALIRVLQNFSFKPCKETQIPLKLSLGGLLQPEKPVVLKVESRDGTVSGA

C=C[C@@H]1C[C@]1(NC(=O)[C@@H]1C[C@@H](Oc2nccc3cc(OC)ccc23)CN1C(=O)[C@@H](NC(=O)OC(C)(C)C)C(C)(C)C)C(=O)NS(=O)(=O)C1CC1
EC50 (Hepatitis C virus [1]): 2.8 nM
Activity (Homo sapiens [2]): Toxic
EC50 (Hepatitis C virus [3]): 8.3 nM
Activity (Homo sapiens [4]): Toxic
half-life [5]: 4 h
bioavailability [6]: 51%
IC50 (Cytochrome P450 3A4): 2000 nM
Drug uptake (Liver): 64710 ng
Kp at 24 h [7]: 75
Activity (Homo sapiens [8]): Toxic
half-life at 3 µM [9]: > 1 h
Km [10]: 1.4 µM
Km [11]: 1.4 µM
Activity [12]: inactive
Activity [13]: inactive
AUC [14]: 14.1 µM·h
Activity (Hepatitis C virus [15]): Dose-dependent effect
Activity (Homo sapiens [16]): Toxic
Activity (Salmonella typhimurium): Non-toxic
Activity (Homo sapiens [17]): Toxic
bioavailability [18]: < 1%
Activity (Homo sapiens [19]): Toxic
Activity [20]: inactive
bioavailability [21]: 18%
Kp at 24 h [22]: 136
Km [23]: 1.4 µM
CC50 [24]: > 100000 nM
AUC at 4 h [25]: 10.4 µM·h
Activity [26]: Active
Tmax [27]: 1.5 h
Activity [28]: Non-toxic
half-life [29]: 4.4 h

C=C[C@@H]1C[C@]1(NC(=O)[C@@H]1C[C@@H](Oc2nccc3cc(OC)ccc23)CN1C(=O)[C@@H](NC(=O)OC(C)(C)C)C(C)(C)C)C(=O)O
EC50 (Hepatitis C virus [1]): 2000 nM
Drug uptake (Liver; BLD = below limit of detection): BLD
IC50 [30]: 247 nM
CC50 [24]: > 100000 nM
AUC (Plasma): BLD

C=C[C@@H]1C[C@]1(NC(=O)[C@@H]1C[C@@H](Oc2cc(-c3ccccc3)nc3cc(OC)ccc23)CN1C(=O)[C@@H](NC(=O)OC(C)(C)C)C(C)(C)C)C(=O)NS(=O)(=O)C1CC1
clearance [31]: 55 mL/min/kg
EC50 (Hepatitis C virus [1]): 4 nM
Drug uptake (Liver): 7850 ng
AUC [32]: 0.73 µM·h
AUC [14]: 0.577 µM·h
concentration at 4 h [33]: 580 nM
half-life at 3 µM [34]: 2.83 h
clearance [35]: 16 mL/min/kg
half-life [36]: 0.6 h
IC50 [30]: 1 nM
concentration at 8 h [37]: 600 nM
concentration at 4 h [38]: 5800 nM
AUC at 4 h [25]: 0.077 µM·h
concentration at 8 h [39]: 4 nM
AUC [40]: 2 µM·h
half-life [29]: 1 h
